This is a sample that favours compounds with a hit; in the whole collection about 1.9% have one here.
NR1D1 modulator: modulators of human Rev-erb alpha DNA binding; P20393; Rev-erbα–FITC-DNA binding, fluorescence polarization, 90 min; activity, % at 10 µM; 370,000 compounds, 0.79% hits;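 active = activity above about 14%, limit read from the data; passing the limit was not always enough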
MIN6 prolif-1: MIN6 beta-cell proliferation induction | MIN6 cells proliferation, ATPlite luminescence, 48 h; cells starved in 0.2% serum; 100% = growth in 10% serum | proliferation, % at 10 µM | 330,000 compounds, 0.29% hits;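 active = compounds whose signal lies at least 3.5 SD above the mean of all wells on their plate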
Yeast superoxide: yeast age-related superoxide inhibition as caloric restriction mimetic; S. cerevisiae aged cells, superoxide DHE fluorescence; active compounds read low; superoxide response (% of plate mean), % at 10 µM; 330,000 compounds, 0.18% hits; AID 2690;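 active = superoxide response under a set limit, about three screen SD below normal, cut at about 65% in these data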;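 note: yeast aged for seven days with compound at 30 °C before DHE staining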
PG9 Ab binder: binds the HIV-1 gp120 antibody PG9. inhibition, % at 6.7 µM. 360,000 compounds, 0.43% hits. TR-FRET gp120-PG9 antibody binding. AID 624416; in the data active = inhibition above about 8.5%
Rce1 inh: blocks yeast Ras-converting enzyme. Q03530. yeast membranes, quenched prenylated peptide cleavage fluorescence. calls only. 290,000 compounds, 0.27% hits. AID 2563;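 active = fall in fluorescence gain of 50% or more versus controls, with final raw signal at or below 3038400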
Target sequence (Q03530 whole entry, looked up): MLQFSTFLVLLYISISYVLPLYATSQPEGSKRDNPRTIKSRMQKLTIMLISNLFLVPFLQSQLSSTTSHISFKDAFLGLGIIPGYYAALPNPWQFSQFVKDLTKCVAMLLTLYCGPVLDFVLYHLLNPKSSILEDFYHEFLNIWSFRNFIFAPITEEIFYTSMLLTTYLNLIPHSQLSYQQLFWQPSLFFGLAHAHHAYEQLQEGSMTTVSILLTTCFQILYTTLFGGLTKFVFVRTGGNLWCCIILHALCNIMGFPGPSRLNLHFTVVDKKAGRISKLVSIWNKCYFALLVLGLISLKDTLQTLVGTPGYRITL
UCH37 inh: blocks the human deubiquitinase UCH37; purified proteasome/UCH37, Ub-AMC cleavage fluorescence; 330,000 compounds, 0.33% hits; inhibition, % (no concentration beside the values); Q9Y5K5; AID 588478;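 active = mean inhibition over replicate wells above about 20%, limit read from the data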
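Material: Human UCH37 enzyme supplied as purified proteasome complex | Schedule: 30 min preincubation with enzyme, 25 min cleavage at room temperature | Detection: AMC fluorescence 355/460 nm | Measure: % inhibition of Ub-AMC cleavage fluorescence | Controls: Wells without proteasome as full block, compound-free enzyme plus substrate as uninhibited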
MIN6 prolif-2: MIN6 beta-cell replication induction, confirmed | shares compounds with MIN6 prolif-1 | MIN6 beta-cell proliferation, ATPlite luminescence, 48 h; cells kept in 0.2% serum; scaled between 0.2% and 10% serum | proliferation increase, % at 50 µM | 920 tested, under 10 active | AID 463095;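 active = proliferation increase above 40% at any of the four tested concentrations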
Each line names hits and unclear results; the compound was inactive in the other large screens (follow-up assays come after a bar, where shown).

CCN=c1scc(C)n1N=Cc1cc(Br)c(O)c(Br)c1	none (no result: NR1D1 modulator, MIN6 prolif-1, Yeast superoxide, PG9 Ab binder, Rce1 inh)
CCN(CC)Cc1c(C(=O)NN=Cc2ccc(OCc3ccccc3C)cc2)nnn1-c1nonc1N	none (no result: NR1D1 modulator, MIN6 prolif-1, Yeast superoxide, PG9 Ab binder, Rce1 inh)
CC(=O)N1N=C(c2ccc(Cl)cc2)OC12CCCC2	MIN6 prolif-1 7.3 | MIN6 prolif-2 inactive
CCc1ccccc1N(C(=O)c1snc(C(N)=O)c1N)C(C(=O)NCC1CCCO1)c1ccc(N(C)C)cc1 (centres undefined)	MIN6 prolif-1 8.7 (no result: Yeast superoxide) | MIN6 prolif-2 inactive
CC(C)(C)C(=O)ON=C(N)c1ccc([N+](=O)[O-])s1	none (no result: NR1D1 modulator, MIN6 prolif-1, Yeast superoxide, PG9 Ab binder, Rce1 inh)
CCOC(=O)C1CCN(C(=O)c2ccc(N(C)S(C)(=O)=O)cc2)CC1	none
CCOC(=O)c1sc(=NC(=O)c2ccc(Cl)s2)n(C)c1C	none
CCc1cc(=O)oc2cc(OC(C)C(=O)NCC3CCC(C(=O)O)CC3)c(Cl)cc12 (centres undefined)	MIN6 prolif-1 11 | MIN6 prolif-2 inactive
C=CCOc1ccc(-c2nc3c(c(=O)[nH]c(=O)n3CCCC)n2C)cc1OC	MIN6 prolif-1 12 (no result: UCH37 inh) | MIN6 prolif-2 inactive
COc1cccc(C2NC(=O)NC(C)=C2C(=O)Nc2ccc(C)cc2)c1OC (centres undefined)	MIN6 prolif-1 5.4 (no result: Rce1 inh) | MIN6 prolif-2 inactive
O=C(O)CSc1cnc2ccccc2n1	none
CCCCN(CC)C(=O)c1cc2c(=O)n3cccc(C)c3nc2s1	MIN6 prolif-1 10.9 | MIN6 prolif-2 inactive
CNS(=O)(=O)c1cc(Cl)ccc1Sc1ccccc1C(=O)O	none
CN(c1nc2nonc2nc1NC1CC1)C1CCOC1 (centres undefined)	MIN6 prolif-1 7.6 | MIN6 prolif-2 inactive
O=C(CSc1ncccn1)N1CCCc2ccccc21	none
Cc1nn(-c2ccccc2)c(Cl)c1C=NNC(=O)c1cccnc1	none (no result: NR1D1 modulator, MIN6 prolif-1, Yeast superoxide, PG9 Ab binder, Rce1 inh)
Cc1ccccc1Nc1nc(N)nc(CSc2nc3ccccc3c(=O)n2CCCO)n1	none (no result: Rce1 inh)
COc1ccc(C(=O)Nc2cc(OC)c(Cl)cc2Cl)cc1	none
O=C(CCc1ccc(O)c(O)c1)NN=Cc1ccc2c(c1)OCO2	none (no result: NR1D1 modulator, MIN6 prolif-1, Yeast superoxide, PG9 Ab binder, Rce1 inh)
FC(F)Sc1nnc(-c2cccs2)n1-c1ccccc1	MIN6 prolif-1 9.6 | MIN6 prolif-2 inactive
CCC(C(=O)Nc1cc(C)nn1-c1nc(C)cc(C)n1)c1ccccc1 (centres undefined)	MIN6 prolif-1 6.1 | MIN6 prolif-2 inactive
CCOc1ccccc1N(CC(=O)NCCc1ccc(OC)c(OC)c1)S(=O)(=O)c1ccccc1	MIN6 prolif-1 7.1 | MIN6 prolif-2 inactive
Cn1nnnc1SCC(=O)NCc1ccc2c(c1)OCO2	none
CCOC(=O)/C(C(=O)Nc1ccccc1Br)=C1/NC(C)(C)Cc2ccccc21	MIN6 prolif-1 0.0 | MIN6 prolif-2 inactive
CC(=O)c1ccc(N(CC(=O)NC2CCCCC2)C(=O)c2csnn2)cc1	MIN6 prolif-1 6.6 (no result: UCH37 inh) | MIN6 prolif-2 inactive
COc1ccc(C=NNC(=O)CC(=O)NC2CCCCC2)cc1	none (no result: NR1D1 modulator, MIN6 prolif-1, Yeast superoxide, PG9 Ab binder, Rce1 inh)
Cc1ccc(OCC(=O)NN=Cc2cccc3cccnc23)cc1	none (no result: NR1D1 modulator, MIN6 prolif-1, Yeast superoxide, PG9 Ab binder, Rce1 inh)
O=C(CN(Cc1ccccc1Cl)C(=O)c1csnn1)NCCc1ccccc1	MIN6 prolif-1 6.0 | MIN6 prolif-2 inactive
CSc1ccc(C=NN2CCN(C)CC2)cc1	none (no result: NR1D1 modulator, MIN6 prolif-1, Yeast superoxide, PG9 Ab binder, Rce1 inh)
Cc1ccccc1N(C(=O)c1snc(C(N)=O)c1N)C(C(=O)NCC1CCCO1)c1ccc(N(C)C)cc1 (centres undefined)	none
Cc1ccc(N(C(=O)c2snc(C(N)=O)c2N)C(C(=O)NCC2CCCO2)c2ccc(C)o2)c(C)c1 (centres undefined)	MIN6 prolif-1 16.6 | MIN6 prolif-2 inactive
CCOc1ccc(CCNC(=O)CCCn2c(=O)c3cccn3c3cccnc32)cc1OCC	MIN6 prolif-1 17 | MIN6 prolif-2 inactive
COc1ccc(N(CC(=O)NCCc2ccccc2)C(=O)c2csnn2)cc1OC	MIN6 prolif-1 6.2 (no result: UCH37 inh) | MIN6 prolif-2 inactive
O=C(CNc1ccccc1)NN=Cc1ccc2c(c1)OCO2	none (no result: NR1D1 modulator, MIN6 prolif-1, Yeast superoxide, PG9 Ab binder, Rce1 inh)
Cc1ccc(-n2c(C)cc(C=NNC(=O)c3ccncc3)c2C)cc1C	none (no result: NR1D1 modulator, MIN6 prolif-1, Yeast superoxide, PG9 Ab binder, Rce1 inh)
